Ten molecules from ChEMBL document CHEMBL1150214, “Isolation, synthesis, and structure-activity relationships of bioactive benzoquinones from Miconia lepidota from the Suriname rainforest” (J Nat Prod, 2001) can be followed below.

≈ marks a conversion by molar mass, not a printed value.

The test system of experiment [1] is Saccharomyces cerevisiae. Kind of experiment: Antifungal activity against Saccharomyces cerevisiae 7 assessed as concentration required to generate kill-zone of 12 mm in diameter. The experiment is classed as functional. The gist of the method:
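Mutant S. cerevisiae Sc-7 on an agar-based gel, incubated […] with samples. Kill-zone diameters measured; IC12 (µg/mL) is the concentration giving a 12 mm zone. Standard deviations come from three separate experiments.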

In experiment [2] the test system is Saccharomyces cerevisiae. Kind of experiment: Antifungal activity against Saccharomyces cerevisiae 1353 assessed as concentration required to generate kill-zone of 12 mm in diameter after 48 hrs.
Experiment [3] concerns Saccharomyces cerevisiae. Kind of experiment: Antifungal activity against Saccharomyces cerevisiae 1138 assessed as concentration required to generate kill-zone of 12 mm in diameter after 48 hrs. The experiment is classed as functional. A digest of the protocol: (§1)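 Mutant S. cerevisiae strains on an agar-based gel, incubated 48 h with samples. Inhibition zones measured; IC12 (µg/mL) is the concentration producing a 12 mm diameter kill zone. Values with standard deviations come from three separate experiments.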

The test system of experiment [4] is Saccharomyces cerevisiae. Kind of experiment: Antifungal activity against Saccharomyces cerevisiae 1140 assessed as concentration required to generate kill-zone of 12 mm in diameter after 48 hrs. The experiment is classed as functional. A digest of the protocol: as §1
A further experiment has as its system M109. Kind of experiment: Cytotoxicity against mouse M109 cells. The format is functional, cell-based. The gist of the method: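 In vitro antitumor cytotoxicity in murine Madison Lung Carcinoma (M109) cells, run at Bristol-Myers Squibb; value given as IC50 in µg/mL.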
The subject of another experiment is A2780. As to the kind of experiment: Cytotoxicity against human A2780 cells. The format is functional, cell-based.

For `CCC1=CC(=O)C=C(OC)C1=O`, the Activity came out at 220 µg/mL in the experiment with Saccharomyces cerevisiae [1], 233 µg/mL with Saccharomyces cerevisiae [2], 200 µg/mL with Saccharomyces cerevisiae [3] and 140 µg/mL in the experiment with Saccharomyces cerevisiae [4].
Turning to NYSTATIN, the Activity with Saccharomyces cerevisiae [3] was found to be 14 µg/mL; with Saccharomyces cerevisiae [4], 13 µg/mL.
For `COC1=CC(=O)C=C(Cc2ccccc2)C1=O`, the Activity in the experiment on Saccharomyces cerevisiae [1] turned out to be 180 µg/mL; in the experiment on Saccharomyces cerevisiae [2], 590 µg/mL; in the experiment with Saccharomyces cerevisiae [3] it was 460 µg/mL; with Saccharomyces cerevisiae [4] it was 420 µg/mL.
For the molecule `COC1=CC(=O)C=C(C)C1=O`, the Activity is 530 µg/mL with Saccharomyces cerevisiae [1], 830 µg/mL with Saccharomyces cerevisiae [2], 580 µg/mL in the experiment on Saccharomyces cerevisiae [3] and 630 µg/mL in the experiment on Saccharomyces cerevisiae [4].
Regarding `CCCCCCCCCCC1=CC(=O)C=C(OC)C1=O`, the Activity in the experiment on Saccharomyces cerevisiae [1] was 3 µg/mL; in the experiment with Saccharomyces cerevisiae [2], 380 µg/mL; in the experiment on Saccharomyces cerevisiae [3], 380 µg/mL; in the experiment on Saccharomyces cerevisiae [4] it was 380 µg/mL. This molecule also gave an IC50 in the experiment on M109 of 10 µg/mL (≈ 35.9 µM).
In the case of `CCCCC(O)C1=CC(=O)C=C(OC)C1=O` (centres undefined), the Activity stood at 438 µg/mL with Saccharomyces cerevisiae [1], 577 µg/mL in the experiment on Saccharomyces cerevisiae [2], 536 µg/mL in the experiment with Saccharomyces cerevisiae [3] and 430 µg/mL in the experiment with Saccharomyces cerevisiae [4].
For the molecule `CCCCCCCC1=CC(=O)C=C(OC)C1=O`, the Activity with Saccharomyces cerevisiae [1] came out at 16 µg/mL; in the experiment on Saccharomyces cerevisiae [2], 220 µg/mL; in the experiment with Saccharomyces cerevisiae [3], 120 µg/mL; with Saccharomyces cerevisiae [4], 130 µg/mL. In addition, the figures for the IC50 in the experiment with A2780 and in the experiment with M109 were 7.9 µg/mL (≈ 33.4 µM) and 10 µg/mL (≈ 42.3 µM), respectively.
On to `CCCCCCCCCCCCCCCCCCCC1=CC(=O)C=C(OC)C1=O`, for which the Activity in the experiment with Saccharomyces cerevisiae [1], in the experiment with Saccharomyces cerevisiae [2], in the experiment on Saccharomyces cerevisiae [3] and in the experiment with Saccharomyces cerevisiae [4] was more than 2000 µg/mL throughout.
On to `CCCCC1=CC(=O)C=C(OC)C1=O`, for which the Activity in the experiment on Saccharomyces cerevisiae [1] was 80 µg/mL; in the experiment with Saccharomyces cerevisiae [2], 210 µg/mL; in the experiment with Saccharomyces cerevisiae [3], 220 µg/mL; in the experiment on Saccharomyces cerevisiae [4], 150 µg/mL. The molecule also registered an IC50 in the experiment on A2780 of 3.2 µg/mL (≈ 16.5 µM).
On to `CCCCCC1=CC(=O)C=C(OC)C1=O` [Primin], for which the Activity in the experiment with Saccharomyces cerevisiae [1] came to 48 µg/mL; with Saccharomyces cerevisiae [2] it was 285 µg/mL; in the experiment with Saccharomyces cerevisiae [3] it was 240 µg/mL; in the experiment on Saccharomyces cerevisiae [4], 170 µg/mL. Also, the IC50 in the experiment with A2780 stood at 2.9 µg/mL (≈ 13.9 µM); with M109 it was 10 µg/mL (≈ 48 µM).

One may read the IC50 as the point on the concentration scale where inhibition reaches its midpoint. Read a low IC50 as greater potency in that assay.
